Active and inactive are the calls of the source. No cut-off for these calls is given here.

We go through seven compounds from ChEMBL document CHEMBL3797075 (Bioorg Med Chem, 2016).

The target of assay [1] is T1, Steryl-sulfatase (Homo sapiens) (UniProt P08842).
T1 sequence (whole entry): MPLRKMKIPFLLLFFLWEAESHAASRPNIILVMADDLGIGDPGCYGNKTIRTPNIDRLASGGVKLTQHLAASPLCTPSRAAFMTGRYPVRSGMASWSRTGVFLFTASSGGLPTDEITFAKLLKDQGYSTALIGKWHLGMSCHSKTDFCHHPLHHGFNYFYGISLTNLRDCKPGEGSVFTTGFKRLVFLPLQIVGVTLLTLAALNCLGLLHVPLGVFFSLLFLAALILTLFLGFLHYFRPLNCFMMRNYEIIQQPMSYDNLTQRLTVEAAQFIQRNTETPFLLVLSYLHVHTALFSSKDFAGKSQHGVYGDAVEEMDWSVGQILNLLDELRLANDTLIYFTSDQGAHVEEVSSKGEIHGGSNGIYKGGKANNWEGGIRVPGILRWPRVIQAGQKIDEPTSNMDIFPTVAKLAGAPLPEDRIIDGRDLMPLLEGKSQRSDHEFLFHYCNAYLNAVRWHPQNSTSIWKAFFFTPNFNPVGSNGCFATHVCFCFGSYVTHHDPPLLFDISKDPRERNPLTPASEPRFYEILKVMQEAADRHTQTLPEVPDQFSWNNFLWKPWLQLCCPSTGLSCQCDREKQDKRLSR
Nature of the assay: Inhibition of steroid sulfatase (unknown origin) at 10 uM. In a few lines: (§1)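 STS source was lysate of human JEG-3 choriocarcinoma cells at 125 µg protein/mL. Substrate was [³H]E₁S adjusted to 20 µM with unlabelled E₁S. Inhibitor was added at a single 10 µM or at 0.5–20 µM, incubated for 1 h. Product was extracted into toluene, with [4-¹⁴C]E₁ correcting for losses. Values are % inhibition, triplicate mean.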

Assay [2] has as its target T1, Steryl-sulfatase (Homo sapiens). Put plainly: Inhibition of steroid sulfatase (unknown origin). A digest of the protocol:
as §1

Assay [3] shares this target. Nature of the assay: Inhibition of steroid sulfatase in human JEG-3 cells assessed as […]Estrone formation using [3H]E1S as substrate at 20 uM. In kind it is cell-based. In a few lines:
(§2)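 Intact JEG-3 monolayers were incubated for 20 h at 37 °C in serum-free EMEM with [³H]E₁S (5 pmol, 60 Ci/mmol), with or without inhibitor. Estrone was separated from E₁S by toluene partition, with [¹⁴C]estrone correcting for recovery. Counts were read by scintillation, and hydrolysed E₁S mass was derived from ³H counts and substrate specific activity. Values are triplicate means.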

Assay [4] has the same target. Nature of the assay: Inhibition of steroid sulfatase (unknown origin) at 20 uM. A digest of the protocol:
as §1

The target is the same in assay [5]. Put plainly: Inhibition of steroid sulfatase in human JEG-3 cells assessed as […]Estrone formation using [3H]E1S as substrate at 10 uM. Type of assay: cell-based. A digest of the protocol: as §2
For assay [6] the target is unchanged. Nature of the assay: (§3) Inhibition of steroid sulfatase in human JEG-3 cells assessed as […]Estrone formation using [3H]E1S as substrate. In kind it is cell-based. In a few lines:
as §2

The target in the next assay is T2, Steryl-sulfatase (Homo sapiens, UniProt P08842).
T2 sequence (P08842 whole entry): T1 sequence (whole entry)
The assay is described as §3. In kind it is cell-based. In a few lines: as §2

Turning to `Cc1ccc(S(=O)(=O)Oc2ccc(NC(=O)C3CCCC3)cc2)cc1`, the inhibition entry in assay [1] was “Active”.

In the case of `NS(=O)(=O)Oc1ccc(NC(=O)C2CCCCC2)cc1`, the inhibition result in assay [2] is “Dose-dependent effect”; in assay [3] it was 93.9%; in assay [1], 55.7%; in assay [4], 72%; in assay [5], 86.1%; in assay [6], “Dose-dependent effect”. In addition, on Steryl-sulfatase, the IC50 worked out at 421 nM.

For `CN(C)S(=O)(=O)Oc1ccc(NC(=O)C2CCCCC2)cc1`, in assay [1], the inhibition entry was “Active”.

`CCS(=O)(=O)Oc1ccc(NC(=O)C2CCCCC2)cc1`: the inhibition result in assay [1] is “Active”.

Regarding `Cc1ccc(S(=O)(=O)Oc2ccc(NC(=O)C3CCCCC3)cc2)cc1`, in assay [1], the inhibition entry was “Active”.

For `CNS(=O)(=O)Oc1ccc(NC(=O)C2CCCC2)cc1`, the inhibition entry in assay [1] is “Active”.

As for `CNS(=O)(=O)Oc1ccc(NC(=O)C2CCCCC2)cc1`, the inhibition result in assay [1] is “Active”.
